Data: ChEMBL document CHEMBL4387724, “2-Pyridineformamide N(4)-ring incorporated thiosemicarbazones inhibit MCF-7 cells by inhibiting JNK pathway” (Bioorg Med Chem Lett, 2019)
Active and inactive are the calls of the source. No cut-off for these calls is given here.

Key:
MCF7 [1] = experiment: Cytotoxicity against human MCF7 cells assessed as reduction in cell growth incubated for 72 hrs by MTT assay; type: functional, cell-based; settings: MCF7, 72 h
Procedure, shortened: (§1)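 Cells grown in DMEM with 10% FBS and penicillin-streptomycin at 37 °C, 5% CO2, seeded at 3000 cells/well and attached overnight. Screening series given at 1, 3, 10, 100 μM; follow-up agent at 100 nM–3 μM; both 72 h, with 0.1% DMSO vehicle. MTT (5 mg/mL stock) added for 3 h at 37 °C, formazan dissolved in DMSO, absorbance read at 570 nm. Viability expressed as % of DMSO-treated wells from replicates.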

A-375 [2] = experiment: Cytotoxicity against human A375 cells assessed as reduction in cell growth at 30 uM incubated for 72 hrs by MTT assay relative to control; type: functional; settings: A-375, 72 h, read-out: GI
MCF7 [3] = experiment: Induction of apoptosis in human MCF7 cells assessed as increase in Bax protein expression at 100 nM to 3 uM incubated for 48 hrs by immunoblot method; type: functional, cell-based
Procedure, shortened: (§2)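 MCF7 cells seeded at 1.25×10^5 per well in six-well plates and treated at 100 nM–3 μM for 48 h per legend (72 h per methods note). Lysed in 2X SDS buffer and sonicated; protein quantified by BCA. 20–25 µg run on 12% SDS gels and transferred to PVDF. Blocked in 5% BSA/TBST, primary antibodies overnight, secondary 1 h, ECL detection, β-actin as loading control.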

MCF7 [4] = experiment: Cytotoxicity against human MCF7 cells assessed as reduction in cell growth at 30 uM incubated for 72 hrs by MTT assay relative to control; type: functional; settings: MCF7, 72 h, read-out: GI
HeLa [5] = experiment: Cytotoxicity against human HeLa cells assessed as reduction in cell growth at 30 uM incubated for 72 hrs by MTT assay relative to control; type: functional; settings: read-out: GI
MCF7 [6] = experiment: Induction of apoptosis in human MCF7 cells assessed as effect on pro-caspase-3 expression at 100 nM to 3 uM incubated for 48 hrs by immunoblot method; type: functional, cell-based; procedure, shortened: as §2
MCF7 [7] = experiment: Cytotoxicity against human MCF7 cells assessed as reduction in cell growth at 100 uM incubated for 72 hrs by MTT assay relative to control; type: functional; settings: MCF7, 72 h, read-out: GI; procedure, shortened: as §1
MCF7 [8] = experiment: Cytotoxicity against human MCF7 cells assessed as reduction in cell growth at 1 uM incubated for 72 hrs by MTT assay relative to control; type: functional; settings: MCF7, 72 h, read-out: GI; procedure, shortened: as §1
HeLa [9] = experiment: Cytotoxicity against human HeLa cells assessed as reduction in cell growth at 100 uM incubated for 72 hrs by MTT assay relative to control; type: functional; settings: read-out: GI; procedure, shortened: as §1
A-431 [10] = experiment: Cytotoxicity against human A431 cells assessed as reduction in cell growth incubated for 72 hrs by MTT assay; type: functional, cell-based; settings: A-431, 72 h; procedure, shortened: as §1
MCF7 [11] = experiment: Induction of apoptosis in human MCF7 cells assessed as reduction in Bcl2 protein expression at 100 nM to 3 uM incubated for 48 hrs by immunoblot method; type: functional, cell-based; procedure, shortened: as §2
MCF7 [12] = experiment: Antiproliferative activity against human MCF7 cells assessed as inhibition of colony formation at 100 nM to 3 uM incubated for 21 days with every 72 hrs media was change treatment by crystal violet staining based assay; type: functional, cell-based
Procedure, shortened: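 MCF7 cells seeded at 500 cells/well (legend: 1200/well) in six-well plates, left to adhere overnight, then dosed at 100 nM–3 μM. Medium and compound renewed every 72 h over 21 days. Colonies washed with PBS, fixed in 3.7% formaldehyde 20 min, stained with 0.4% crystal violet, rinsed in PBS, then counted.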

MCF7 [13] = experiment: Cytotoxicity against human MCF7 cells assessed as reduction in cell growth at 100 nM to 3 uM incubated for 72 hrs by MTT assay; type: functional, cell-based; procedure, shortened: as §1
A-431 [14] = experiment: Cytotoxicity against human A431 cells assessed as reduction in cell growth at 30 uM incubated for 72 hrs by MTT assay relative to control; type: functional; settings: A-431, 72 h, read-out: GI
MCF7 [15] = experiment: Cytotoxicity against human MCF7 cells assessed as reduction in cell growth at 3 uM incubated for 72 hrs by MTT assay relative to control; type: functional; settings: MCF7, 72 h, read-out: GI; procedure, shortened: as §1
HeLa [16] = experiment: Cytotoxicity against human HeLa cells assessed as reduction in cell growth at 10 uM incubated for 72 hrs by MTT assay relative to control; type: functional; settings: read-out: GI; procedure, shortened: as §1
MCF7 [17] = experiment: Induction of apoptosis in human MCF7 cells assessed as effect on PARP1 protein expression at 100 nM to 3 uM incubated for 48 hrs by immunoblot method; type: functional, cell-based; procedure, shortened: as §2
HeLa [18] = experiment: Cytotoxicity against human HeLa cells assessed as reduction in cell growth at 1 uM incubated for 72 hrs by MTT assay relative to control; type: functional; settings: read-out: GI; procedure, shortened: as §1
A-431 [19] = experiment: Cytotoxicity against human A431 cells assessed as reduction in cell growth at 1 uM incubated for 72 hrs by MTT assay relative to control; type: functional; settings: A-431, 72 h, read-out: GI; procedure, shortened: as §1
A-431 [20] = experiment: Cytotoxicity against human A431 cells assessed as reduction in cell growth at 3 uM incubated for 72 hrs by MTT assay relative to control; type: functional; settings: A-431, 72 h, read-out: GI; procedure, shortened: as §1
MCF7 [21] = experiment: Induction of apoptosis in human MCF7 cells assessed as downregulation of c-Jun protein expression 100 nM to 3 uM incubated for 48 hrs by immunoblot method; type: functional, cell-based; procedure, shortened: as §2
A-375 [22] = experiment: Cytotoxicity against human A375 cells assessed as reduction in cell growth at 1 uM incubated for 72 hrs by MTT assay relative to control; type: functional; settings: A-375, 72 h, read-out: GI; procedure, shortened: as §1
A-375 [23] = experiment: Cytotoxicity against human A375 cells assessed as reduction in cell growth at 3 uM incubated for 72 hrs by MTT assay relative to control; type: functional; settings: A-375, 72 h, read-out: GI; procedure, shortened: as §1
MCF7 [24] = experiment: Antiproliferative activity against human MCF7 cells assessed as induction of cell death at 100 nM to 3 uM incubated for 48 hrs by propidium iodide based flow cytometry; type: functional
Procedure, shortened: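 MCF7 cells in DMEM with 10% FBS at 37 °C, 5% CO2, 30,000 cells/well in six-well plates, exposed to 100 nM, 300 nM, 1 μM or 3 μM (0.1% DMSO vehicle) for 48 h per legend (72 h per methods note). Harvested, washed in PBS, stained with propidium iodide (5 μg/mL) 20 min at 4 °C, and % dead cells read by flow cytometry against DMSO control.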

MCF7 [25] = experiment: Cytotoxicity against human MCF7 cells assessed as reduction in cell growth at 10 uM incubated for 72 hrs by MTT assay relative to control; type: functional; settings: MCF7, 72 h, read-out: GI; procedure, shortened: as §1
A-375 [26] = experiment: Cytotoxicity against human A375 cells assessed as reduction in cell growth at 100 uM incubated for 72 hrs by MTT assay relative to control; type: functional; settings: A-375, 72 h, read-out: GI; procedure, shortened: as §1
HeLa [27] = experiment: Cytotoxicity against human HeLa cells assessed as reduction in cell growth incubated for 72 hrs by MTT assay; type: functional, cell-based; procedure, shortened: as §1
A-431 [28] = experiment: Cytotoxicity against human A431 cells assessed as reduction in cell growth at 100 uM incubated for 72 hrs by MTT assay relative to control; type: functional; settings: A-431, 72 h, read-out: GI; procedure, shortened: as §1
A-375 [29] = experiment: Cytotoxicity against human A375 cells assessed as reduction in cell growth incubated for 72 hrs by MTT assay; type: functional, cell-based; settings: A-375, 72 h; procedure, shortened: as §1
HeLa [30] = experiment: Cytotoxicity against human HeLa cells assessed as reduction in cell growth at 3 uM incubated for 72 hrs by MTT assay relative to control; type: functional; settings: read-out: GI; procedure, shortened: as §1
A-375 [31] = experiment: Cytotoxicity against human A375 cells assessed as reduction in cell growth at 10 uM incubated for 72 hrs by MTT assay relative to control; type: functional; settings: A-375, 72 h, read-out: GI; procedure, shortened: as §1
A-431 [32] = experiment: Cytotoxicity against human A431 cells assessed as reduction in cell growth at 10 uM incubated for 72 hrs by MTT assay relative to control; type: functional; settings: A-431, 72 h, read-out: GI; procedure, shortened: as §1
MCF7 [33] = experiment: Induction of apoptosis in human MCF7 cells assessed as downregulation of JNK1 protein expression at 100 nM to 3 uM incubated for 48 hrs by immunoblot method; type: functional, cell-based; procedure, shortened: as §2

Compound	IC50 (MCF7 [1]) [µM]	inhibition of growth at 30 µM (A-375 [2]) [%]	inhibition of growth at 30 µM (MCF7 [4]) [%]	inhibition of growth at 30 µM (HeLa [5]) [%]	inhibition of growth at 100 µM (MCF7 [7]) [%]	inhibition of growth at 1 µM (MCF7 [8]) [%]	inhibition of growth at 100 µM (HeLa [9]) [%]	IC50 (A-431 [10]) [µM]	inhibition of growth at 30 µM (A-431 [14]) [%]	inhibition of growth at 3 µM (MCF7 [15]) [%]	inhibition of growth at 10 µM (HeLa [16]) [%]	inhibition of growth at 1 µM (HeLa [18]) [%]	inhibition of growth at 1 µM (A-431 [19]) [%]	inhibition of growth at 3 µM (A-431 [20]) [%]	inhibition of growth at 1 µM (A-375 [22]) [%]	inhibition of growth at 3 µM (A-375 [23]) [%]	inhibition of growth at 10 µM (MCF7 [25]) [%]	inhibition of growth at 100 µM (A-375 [26]) [%]	IC50 (HeLa [27]) [µM]	inhibition of growth at 100 µM (A-431 [28]) [%]	other results
N/C(=N\NC(=S)N1CCCC1)c1ccc(F)cn1	0.9	83.2	60.6	81.2	73	51	85.4	1	83.3	52.6	72.7	62.8	50.7	72.2	57.9	81.8	54.5	86.6	1.8	85.6	Activity (MCF7 [3]): Active; Activity (MCF7 [6]): Active; Activity (MCF7 [11]): Active; inhibition (MCF7 [12]): Dose-dependent effect; Activity (MCF7 [13]): Dose-dependent effect; Activity (MCF7 [17]): Active; Activity (MCF7 [21]): Dose-dependent effect; Activity (MCF7 [24]): Dose-dependent effect; IC50 (A-375 [29]): 0.86 µM; inhibition of growth at 3 µM (HeLa [30]): 77.7%; inhibition of growth at 10 µM (A-375 [31]): 82.3%; inhibition of growth at 10 µM (A-431 [32]): 78.7%; Activity (MCF7 [33]): Dose-dependent effect
N/C(=N\NC(=S)N1CCCCC1)c1ccccn1	8.5	87	69.3	76.9	77.7	15.4	86	6.9	79.7	38.6	55.7	15.5	24.4	27	72.5	86.5	53.1	88.5	3.8	85.6	IC50 (A-375 [29]): 0.68 µM; inhibition of growth at 3 µM (HeLa [30]): 49.2%; inhibition of growth at 10 µM (A-375 [31]): 85.8%; inhibition of growth at 10 µM (A-431 [32]): 68.1%
Cc1cccc(/C(N)=N/NC(=S)N2CCCC2)n1	61.8	60.8	40.1	74.5	61.8	17.4	80.1	4	72.2	26.6	79.2	8.7	21	47.2	13.6	51.3	38.2	66.3	2.7	86.8	IC50 (A-375 [29]): 2.9 µM; inhibition of growth at 3 µM (HeLa [30]): 56.8%; inhibition of growth at 10 µM (A-375 [31]): 55.9%; inhibition of growth at 10 µM (A-431 [32]): 67.6%
